Assays:
[1] = Terminal phase half life in HIV-infected human PBMC at 800 mg qd for 10 days administered in fasted condition on day 10 by LC-MS/MS analysis; format: ADME, cell-based; details: read-out: beta t1/2 (converted)
Procedure, shortened: (§1)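 EDTA blood kept 4°C, processed within 1 h; PBMCs isolated on Ficoll gradient, washed with 0.9% NaCl, pellet stored −80°C. LC-MS/MS, calibration 0.4–150 ng/ml lysate; cell number by DNA detection. Noncompartmental analysis; AUCτ linear trapezoidal; geometric mean (range).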

[2] = Drug concentration at the end of dosing interval in HIV-infected human plasma at 800 mg qd for 10 days administered in fasted condition on day 10 by HPLC with fluorescence detector; format: ADME, cell-free; details: read-out: Ctau
Procedure, shortened: (§2)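 Day-10 fasted serial sampling 0–24 h after oral 800 mg once daily. Plasma from two centrifugations (390 × g, 1,090 × g, 10 min), stored −80°C; liquid-liquid extraction with tert-butyl methyl ether; HPLC C18, phosphate buffer (25 mM, pH 3)-acetonitrile, fluorescence ex 299/em 396 nm, linear 10–5,000 ng/ml. Noncompartmental: AUCτ linear trapezoidal, Cmax/Cτ by inspection, λz from terminal log-linear regression.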

[3] = Terminal phase half life in HIV-infected human plasma at 800 mg qd for 10 days administered in fasted condition on day 10 by HPLC with fluorescence detector; format: ADME, cell-free; details: read-out: beta t1/2 (converted); procedure, shortened: as §2
[4] = Drug concentration at the end of dosing interval in HIV-infected human PBMC at 800 mg qd for 10 days administered in fasted condition on day 10 by LC-MS/MS analysis; format: ADME, cell-based; details: read-out: Ctau; procedure, shortened: as §1
[5] = tested on: Homo sapiens; assay: Toxicity in HIV-infected human at 800 mg qd for 10 days administered in fasted condition on day 10; format: organism-based; details: in vivo, 240 h
Procedure, shortened: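 Safety assessed on days 0 and 10 by clinical evaluation and laboratory tests (blood counts, chemistry) during 800 mg once-daily oral dosing added to ongoing antiretroviral therapy.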

[6] = AUCt in HIV-infected human PBMC at 800 mg qd for 10 days administered in fasted condition on day 10 by LC-MS/MS analysis; format: ADME, cell-based; procedure, shortened: as §1
[7] = tested on: PBMC; assay: Intracellular compound distribution in ratio in HIV-infected human PBMC at AUCt by LC-MS/MS analysis; format: ADME, cell-based
Procedure, shortened: (§3)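 Intracellular distribution ratio: PBMC concentration (LC-MS/MS) divided by plasma concentration (HPLC-fluorescence), computed per patient for AUCτ, Cmax and Cτ from day-10 fasted 0–24 h profiles after 800 mg once daily; reported as median (range).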

[8] = tested on: PBMC; assay: Intracellular compound distribution in ratio in HIV-infected human PBMC at Cmax by LC-MS/MS analysis; format: ADME, cell-based; procedure, shortened: as §3
[9] = Cmax in HIV-infected human PBMC at 800 mg qd for 10 days administered in fasted condition on day 10 by LC-MS/MS analysis; format: ADME, organism-based; parameters: dose 800 mg; procedure, shortened: as §1
[10] = tested on: PBMC; assay: Intracellular compound distribution in ratio in HIV-infected human PBMC at Ctau by LC-MS/MS analysis; format: ADME, cell-based; procedure, shortened: as §3
[11] = AUCt in HIV-infected human plasma at 800 mg qd for 10 days administered in fasted condition on day 10 by HPLC with fluorescence detector; format: ADME, cell-free; procedure, shortened: as §2
[12] = Cmax in HIV-infected human plasma at 800 mg qd for 10 days administered in fasted condition on day 10 by HPLC with fluorescence detector; format: ADME, organism-based; parameters: dose 800 mg; procedure, shortened: as §2

half-life [1]: 11.2 h
concentration at 240 h [2]: 89 ng/mL
half-life [3]: 16 h
concentration at 240 h [4]: 7 ng/mL
AUC(0-t) at 240 h [6]: 909 ng·h/mL
Ratio [7]: 0.07
Ratio [8]: 0.08
Cmax [9]: 199 ng/mL
Ratio [10]: 0.18
AUC(0-t) at 240 h [11]: 12200 ng·h/mL
Cmax [12]: 2640 ng/mL
SMILES: Cc1nnc(C(=O)NC(C)(C)c2nc(C(=O)NCc3ccc(F)cc3)c(O)c(=O)n2C)o1 [RALTEGRAVIR]
Activity [5]: Non-toxic

From ChEMBL document CHEMBL1687825, “Plasma and intracellular (peripheral blood mononuclear cells) pharmacokinetics of once-daily raltegravir (800 milligrams) in HIV-infected patients” (Antimicrob Agents Chemother, 2011)
